Measurements from ChEMBL document CHEMBL2157878, “In vitro cellular uptake and dimerization of signal transducer and activator of transcription-3 (STAT3) identify the photosensitizing and imaging-potential of isomeric photosensitizers derived from chlorophyll-a and bacteriochlorophyll-a” (J Med Chem, 2011).
Activity calls are given as the source filed them. No cut-off for these calls is given here.

Key:
[1] = Drug uptake in human BCC1 cells assessed as subcellular localization at 3.2 uM after 4 hrs by HPPH fluorescence spectrophotometry; assay type: ADME, cell-based; conditions: bcc1, 4 h
Method in brief: (§1)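 BCC1 cells incubated 30 min in serum-free DMEM with 3.2 μM or 0.2 μM PS, washed, and imaged at 640X under phase contrast or HPPH fluorescence. Cultures then kept a further 4 h in PS- and serum-free DMEM and imaged again under the same conditions to follow subcellular redistribution.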

[2] = Drug uptake in human BCC1 cells assessed as deposition in mitochondria at 3.2 uM after 30 mins by HPPH fluorescence spectrophotometry; assay type: ADME; conditions: bcc1, 0.5 h; method in brief: as §1
[3] = molecular target: MAP kinase p38 (Homo sapiens) (UniProt O15264+Q15759+Q16539+P53778); experiment: Activation of p38 MAPK in human BCC1 cells assessed as dimerization of STAT3 after 9 mins by Western blotting in presence of 665 nm laser light; assay type: cell-based
Method in brief: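 Subconfluent BCC1 cells, 2 h in serum-free DMEM with 2-fold serially diluted PS, then 665 nm dye-laser light for 9 min at 37°C (3 J/cm²) in serum-free medium. Cells extracted immediately and lysed in RIPA. 20 μg protein run on 6–10% SDS gels and immunoblotted for STAT3, p38/P-p38 and EGFR with ECL detection. Crosslinking given as % monomeric STAT3 converted to dimer form I.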

[4] = Drug uptake in human BCC1 cells assessed as subcellular localization at 3.2 uM after 4 hrs by phase contrast microscopy; assay type: ADME, cell-based; conditions: bcc1, 4 h; method in brief: as §1
[5] = Drug uptake in human BCC1 cells assessed as deposition in mitochondria at 3.2 uM after 30 mins by phase contrast microscopy; assay type: ADME; conditions: bcc1, 0.5 h; method in brief: as §1
[6] = Drug uptake in human BCC1 cells assessed as deposition in mitochondria at 200 nM after 30 mins by phase contrast microscopy; assay type: ADME; conditions: bcc1, 0.5 h, 0.2 µM
Method in brief: (§2)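 BCC1 cells in subconfluent culture, washed and incubated 30 min in serum-free DMEM with 200 nM PS. Washed free of PS and imaged at 640X under phase contrast and HPPH fluorescence (Ex 410/40, Em 675/750 nm). Cell PS also quantified by solubilising cells and reading fluorescence (Ex 415, Em 667 nm).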

[7] = Drug uptake in human BCC1 cells assessed as deposition in mitochondria at 200 nM after 30 mins by HPPH fluorescence spectrophotometry; assay type: ADME; conditions: bcc1, 0.5 h, 0.2 µM; method in brief: as §2
BCC1 [8] = experiment: Induction of apoptosis in human BCC1 cells assessed as survival after 24 hrs by trypan blue assay; assay type: functional, cell-based
Method in brief: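 BCC1 cells were loaded for 2 h in serum-free DMEM with 2-fold serial dilutions of photosensitizer. After washing, they were illuminated in serum-free medium at 37° with 665 nm dye-laser light for 9 min (3 J/cm²). Cells were then cultured 24 h in DMEM/10% FCS and trypsinized. Trypan blue-excluding cells were counted by hemocytometer and expressed relative to untreated controls.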

BCC1 [9] = experiment: Increase in STAT3 cross linking level in human BCC1 cells assessed as dimerization of STAT3 after 9 mins by Western blotting in presence of 665 nm light
[10] = Drug uptake in human BCC1 cells at 200 nM after 30 mins by fluorescent microscopy; conditions: bcc1, 30 min, 0.2 µM
Colon 26 [11] = experiment: Antitumor activity against mouse Colon 26 cells xenografted in parenterally dosed BALB/c mouse assessed as tumor cure at 1 umol/kg after 24 hrs followed by illumination with 128 J/cm'2, 14 mW/cm'2 laser light measured after 60 days; assay type: functional
Method in brief: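 Subcutaneous Colon26 tumours in BALB/c mice (10/group), dosed at 4–5 mm diameter with 1 μmol/kg PS. At 24 h, unanaesthetised restrained mice received laser light to the tumour (665, 660 or 674 nm by compound; 128 J/cm², 14 mW/cm²). Tumours measured daily (V = L·W²/2). Cure means no palpable tumour by day 60–90. Euthanasia at 400 mm³.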

BCC1 [12] = experiment: Reduction in EGFR levels in human BCC1 cells after 9 mins by Western blotting in presence of 665 nm laser light; assay type: functional, cell-based
Method in brief: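 BCC1 cells were incubated 2 h in serum-free DMEM with 2-fold serially diluted photosensitizer, washed, and illuminated with 665 nm light for 9 min (3 J/cm²). They were extracted immediately in RIPA buffer. Extracts (20 μg protein) were run on 6–10% SDS gels and immunoblotted for STAT3, EGFR, p38 and P-p38 with ECL detection. STAT3 crosslinking was scored as percent conversion of monomer into dimer form I.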

[13] = test system: BCC1 cells (Homo sapiens); experiment: Ratio of drug uptake in human BCC1 cells in serum free medium to drug uptake in human BCC1 cells in medium containing 10% fetal calf serum by fluorescent microscopy
Colon 26 [14] = experiment: Drug uptake in mouse Colon 26 cells at 400 nM after 24 hrs by flow cytometry; assay type: ADME, cell-based; conditions: colon 26, 24 h, 0.4 µM
Method in brief: (§3)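 Colon26 cells seeded at 0.33×10⁶ per well and grown overnight, then given 100–800 nM PS in triplicate at 37°C, with no-PS wells for autofluorescence. Harvested by trypsin, spun cold, and run on flow cytometry (Ex 633 nm, Em 730±45 nm, 10,000 events). Value is mean fluorescence of triplicates minus autofluorescence.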

Colon 26 [15] = experiment: Photosensitizing activity in mouse Colon 26 assessed as cell viability at 0.0625 uM after 24 hrs followed by illumination with 665 nm laser light and 48 hrs incubation in dark by MTT assay in presence of serum; assay type: functional, cell-based
Method in brief: (§4)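 Colon26 cells, 3×10³/well in RPMI/10% FCS, were incubated 24 h in the dark with photosensitizer at 0.3 μM or 0.0625 μM. Medium was replaced with drug-free complete medium before illumination at 0–4 J/cm², 3.2 mW/cm², at each compound's peak wavelength (660, 665 or 674 nm). After 48 h in the dark, MTT was added for the last 4 h and absorbance read at 570 nm. Four replicate wells per condition, three independent experiments.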

Zone of skin = experiment: Drug uptake in skin of BALB/c mouse xenografted with mouse Colon 26 cells measured after removal of tumor at 1 umol/kg, iv after 24 hrs by fluorescence imaging; assay type: ADME, organism-based; conditions: in vivo
Method in brief: (§5)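 BALB/c mice carried subcutaneous Colon26 tumors (1×10⁶ cells, right posterior axilla) grown to 4–5 mm and were given 1 μmol/kg i.v. At 24 h the tumor was surgically removed and imaged, and the skin flap was imaged separately. Excitation was 540/40 nm with long-pass emission, followed by spectral unmixing of autofluorescence.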

Mus musculus [16] = experiment: Drug uptake in BALB/c mouse xenografted with mouse Colon 26 cells at 1 umol/kg, iv after 72 hrs by fluorescence imaging; assay type: ADME, organism-based; conditions: in vivo
Method in brief: (§6)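 BALB/c mice (3/group) with Colon26 tumours (1×10⁶ cells s.c., right axilla, grown to 4–5 mm) were shaved and given 1.0 μmol/kg PS i.v. Whole-body fluorescence imaged under ketamine/xylazine at 24, 48 and 72 h: 540/40 nm illumination, long-pass emission filter, spectral unmixing of autofluorescence. Read-out is mean intensity of a 20 mm tumour ROI (AU), mean ± SD of 3 mice.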

[17] = Photostability of the compound in 17% bovine calf serum assessed as rate of photobleaching at 6.5 uM after 20 to 22 mins in presence of light (75 mW/cm'2); assay type: ADME; conditions: cattle, read-out: Drug degradation
Method in brief: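 Equimolar (6.5 μM) photosensitizer solutions in 17% bovine calf serum were irradiated at 75 mW/cm². Absorption spectra were recorded at successive time points, and the normalized long-wavelength absorbance was plotted against time to follow photobleaching.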

Mus musculus [18] = experiment: Drug uptake in BALB/c mouse xenografted with mouse Colon 26 cells at 1 umol/kg, iv after 24 hrs by fluorescence imaging; assay type: ADME, organism-based; conditions: in vivo; method in brief: as §6
Mus musculus [19] = experiment: Drug uptake in BALB/c mouse xenografted with mouse Colon 26 cells at 1 umol/kg, iv after 48 hrs by fluorescence imaging; assay type: ADME, organism-based; conditions: in vivo; method in brief: as §6
[20] = Drug uptake in human BCC1 cells at 200 nM incubated for 30 mins measured after 4 to 24 hrs by fluorescent microscopy; assay type: ADME, cell-based; conditions: bcc1, 0.5 h, 0.2 µM
[21] = Drug uptake in tumor of BALB/c mouse xenografted with mouse Colon 26 cells at 1 umol/kg, iv after 24 hrs by fluorescence imaging; assay type: ADME, organism-based, Neoplasm; conditions: in vivo; method in brief: as §5
[22] = Drug uptake in BALB/c mouse tumor xenografted with mouse Colon 26 cells at 1 umol/kg, iv after 24 hrs by fluorescence imaging; assay type: ADME, organism-based, Neoplasm; conditions: in vivo; method in brief: as §6
Colon 26 [23] = experiment: Drug uptake in mouse Colon 26 cells at 800 nM after 24 hrs by flow cytometry; assay type: ADME, cell-based; conditions: colon 26, 24 h, 0.8 µM; method in brief: as §3
Muscle tissue = experiment: Drug uptake in BALB/c mouse muscle xenografted with mouse Colon 26 cells at 150 uCi administered parenterally after 2 hrs by PET analysis; assay type: ADME, tissue-based; conditions: in vivo
Heart = experiment: Drug uptake in BALB/c mouse heart xenografted with mouse Colon 26 cells at 150 uCi administered parenterally after 2 hrs by PET analysis; assay type: ADME, tissue-based; conditions: in vivo, other
[24] = Drug uptake in BALB/c mouse tumor xenografted with mouse Colon 26 cells at 150 uCi administered parenterally after 2 hrs by PET analysis; assay type: ADME, Neoplasm; conditions: in vivo, other
[25] = Drug uptake in human BCC1 cells assessed as deposition in mitochondria at 0.2 uM after 30 mins by HPPH fluorescence spectrophotometry; assay type: ADME; conditions: bcc1, 0.5 h; method in brief: as §2
Spleen = experiment: Drug uptake in parenterally dosed BALB/c mouse spleen xenografted with mouse Colon 26 cells after 72 hrs by PET analysis; assay type: ADME, organism-based; conditions: in vivo
Method in brief: (§7)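 Tumor-bearing BALB/c mice (Colon26, subcutaneous) received ¹²⁴I-labeled photosensitizer via the tail vein at 15–50 μCi. Three mice per time point were sacrificed at 24, 48 and 72 h. Organs were removed, weighed and counted in a γ-well counter. Uptake was expressed as %ID/g tissue.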

[26] = Drug uptake in human BCC1 cells assessed as subcellular localization at 0.2 uM after 4 hrs by HPPH fluorescence spectrophotometry; assay type: ADME, cell-based; conditions: bcc1, 4 h; method in brief: as §1
Liver = experiment: Drug uptake in parenterally dosed BALB/c mouse liver xenografted with mouse Colon 26 cells after 72 hrs by PET analysis; assay type: ADME, organism-based; conditions: in vivo; method in brief: as §7
Colon 26 [27] = experiment: Photosensitizing activity in mouse Colon 26 assessed as cell viability at 0.3 uM after 24 hrs followed by illumination with 665 nm laser light and 48 hrs incubation in dark by MTT assay; assay type: functional, cell-based; method in brief: as §4
[28] = Drug uptake in human BCC1 cells assessed as deposition in mitochondria at 0.2 uM after for 30 mins by phase contrast microscopy; assay type: ADME; conditions: bcc1, 0.5 h; method in brief: as §2
Intestine = experiment: Drug uptake in parenterally dosed BALB/c mouse intestine xenografted with mouse Colon 26 cells after 72 hrs by PET analysis; assay type: ADME, organism-based; conditions: in vivo, other; method in brief: as §7
[29] = Drug uptake in human BCC1 cells assessed as subcellular localization at 0.2 uM after 4 hrs by phase contrast microscopy; assay type: ADME, cell-based; conditions: bcc1, 4 h; method in brief: as §1

Compound	Activity [3]	Drug uptake [6]	Drug uptake [7]	Activity (BCC1 [8])	Activity (BCC1 [9])	Activity (Colon 26 [11])	Activity (BCC1 [12])	Ratio [13]	Drug uptake (Colon 26 [14])	Activity (Colon 26 [15])	Drug uptake (Zone of skin)	Drug uptake (Mus musculus [16])	degraded at 6.5 µM [17]	Drug uptake (Mus musculus [18])	Drug uptake (Mus musculus [19])	Drug uptake [20]	Drug uptake [21]	Drug uptake [22]	Drug uptake (Colon 26 [23])	further results
CCC1=C(C)c2cc3[nH]c(cc4nc(c5c6[nH]c(cc1n2)c(C)c6C(=O)C5)C(CCC(=O)OC)[C@@H]4C)c(C)c3C(C)OCc1cccc(I)c1 (stereo partly specified)	Active	Active	Active	Dose-dependent effect	Active	20%	Active	5	–	–	–	–	–	–	–	–	–	–	–	Drug uptake [1]: Active; Drug uptake [2]: Active; Drug uptake [4]: Active; Drug uptake [5]: Active; Drug uptake [10]: Active
CC[C@H]1c2cc3[nH]c4c(c5nc(cc6[nH]c(cc(n2)[C@@H]1C)c(C(C)OCc1cccc(I)c1)c6C)C(C)=C5CCC(=O)O)CC(=O)c4c3C (stereo partly specified)	Active	Active	Active	Dose-dependent effect	Active	60%	Active	4	Active	Active	Not Active	Active	50%	Active	Active	Active	Active	Active	Active	–
OC[C@H]1O[C@@H](O)[C@H]([18F])[C@@H](O)[C@@H]1O [FLUDEOXYGLUCOSE-F18]	–	–	–	–	–	–	–	–	–	–	–	–	–	–	–	–	–	–	–	Drug uptake (Muscle tissue): Active; Drug uptake (Heart): Active; Drug uptake [24]: Active
CCC1=C(C)c2cc3[nH]c(cc4nc(c5c6[nH]c(cc1n2)c(C)c6C(=O)C5)C(CCC(=O)O)[C@@H]4C)c(C)c3C(C)OCc1cccc(I)c1 (stereo partly specified)	Active	Active	Active	Dose-dependent effect	Active	–	Active	4	Active	Active	Not Active	Active	50%	Active	Active	Active	Active	Active	Active	Drug uptake [25]: Active; Drug uptake (Spleen): Active; Drug uptake [26]: Active; Drug uptake (Liver): Active; Activity (Colon 26 [27]): Active; Drug uptake [28]: Active; Drug uptake (Intestine): Active; Drug uptake [29]: Active
